Shown are actives, neighbours in structure and some others; about 3.5% of the full set was active somewhere.
MrgX1 antagonist = antagonists of human MrgX1 receptor, primary screen, HEK293 cells, Fluo-4 calcium flux | B-score at 10 µM | hit rate 1.3% among 310,000 | Mas-related G-protein coupled receptor member X1 (Homo sapiens), Q96LB2 | AID 588676, 2011 | BAM8-22 antagonism; hits give low values;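 active = calcium-response B-score plate-corrected more than 3 library SD below zero, starting fluorescence within 5 deviations, no agonist response on first addition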;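 note: peak minus trough fluorescence over baseline after final BAM8-22 challenge near maximal dose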
Target sequence (Q96LB2 whole entry, looked up): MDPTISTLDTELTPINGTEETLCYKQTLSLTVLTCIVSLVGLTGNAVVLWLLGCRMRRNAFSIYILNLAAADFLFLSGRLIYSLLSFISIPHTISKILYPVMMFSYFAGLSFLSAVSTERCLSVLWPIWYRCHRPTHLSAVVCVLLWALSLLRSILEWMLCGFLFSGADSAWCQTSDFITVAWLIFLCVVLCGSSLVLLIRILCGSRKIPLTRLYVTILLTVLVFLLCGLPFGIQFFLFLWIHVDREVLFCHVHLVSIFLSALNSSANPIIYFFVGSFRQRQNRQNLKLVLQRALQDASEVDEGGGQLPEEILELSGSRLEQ
MrgX1 agonist = agonists of human MrgX1 receptor, primary screen, HEK293 cells, Fluo-4 calcium flux; Mas-related G-protein coupled receptor member X1 (Homo sapiens), Q96LB2; Fluo-4 calcium fluorescence, agonist mode; hits give high values; B-score at 10 µM; hit rate 0.44% among 310,000; AID 588627, 2011;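 active = calcium response B-score plate-corrected fluorescence ratio at least 3 library SD, with starting fluorescence B-score inside 5 SD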
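Test system: HEK293 cells stably expressing human MrgX1 receptor; amount: 15,000 cells per well; doses: compound delivered in addition one of three; times: overnight plating before 1 h dye loading; detection: Fluo-4 NW calcium-flux fluorescence, kinetic read; read-out basis: B-scored fluorescence response ratio; controls: positive and negative controls per plate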
RGS4 block = RGS4 inhibitors, primary screen, cell-based, HEK293 M3R inducible RGS4, calcium flux; Fluo-4 calcium flux; hits give high values; triggered by carbachol at its EC20; B-score at 10 µM; hit rate 0.45% among 310,000; AID 463165, 2010;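 active = B-score, a plate-corrected calcium signal, over three deviations above library mean, with baseline fluorescence within five deviations of library mean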;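 note: RGS4 expression induced by doxycycline in cells with stable M3 receptor; B-score is computed from the integrated fluorescence ratio over baseline after carbachol; higher B-score means a larger calcium signal and so more RGS4 inhibition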
Target sequence (P49798 whole entry, looked up): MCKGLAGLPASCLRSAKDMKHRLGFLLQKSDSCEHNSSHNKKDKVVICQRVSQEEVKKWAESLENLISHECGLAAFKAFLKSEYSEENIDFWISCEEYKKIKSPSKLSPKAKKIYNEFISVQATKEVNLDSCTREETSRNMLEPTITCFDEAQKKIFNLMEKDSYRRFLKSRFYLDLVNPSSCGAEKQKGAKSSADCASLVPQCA
RGS4 act = RGS4 potentiators or activators, primary screen, cell-based, HEK293 M3R inducible RGS4, calcium flux; carbachol calcium flux Fluo4; hits give low values; hit rate 0.92% among 310,000; B-score at 10 µM;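 active = B-score of the integrated calcium signal more than 4 SD below the library mean, with starting fluorescence not abnormally high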;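 note: negative B-score means reduced calcium response which marks RGS4 activation or potentiation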
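test system = HEK293 cells with stable M3R and inducible RGS4 | schedule = recording 10 s baseline at 1 Hz, 100 s post-agonist | technique = Fluo4-AM (2 µM) calcium-flux fluorescence, kinetic read | measure = Agonist-evoked peak-minus-minimum fluorescence over baseline, integrated ratio, B score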
MrgX1 allo act = positive allosteric modulators of MrgX1, primary screen, HEK293 cells, Fluo-4 calcium flux | Mas-related G-protein coupled receptor member X1 (Homo sapiens), Q96LB2 | FDSS; hits give high values | B-score at 10 µM | hit rate 0.63% among 310,000;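 active = plate-corrected calcium response at least 3 library SD above typical, normal starting fluorescence, not activating the receptor alone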;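 note: compound read alongside a low EC10 to EC30 dose of BAM8-22 agonist; peak minus trough fluorescence over baseline measured at the second addition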
Active calls of the source: *.

CCc1ccc(-n2cc(-c3ccc(F)cc3)[n+]3c2SCCC3)cc1 was read as MrgX1 antagonist inactive, MrgX1 agonist inactive, RGS4 block inactive, RGS4 act -7.3* and MrgX1 allo act inactive.
Screening COc1cc(C(=O)NNC(=S)NC(=O)c2ccc3c(c2)OCO3)cc(OC)c1OC returned MrgX1 antagonist inactive, MrgX1 agonist inactive, RGS4 block inactive, RGS4 act inactive and MrgX1 allo act inactive.
`CCOC(=O)CC1C(=O)NCCN1c1nc2ccc(C)cn2c(=O)c1/C=C1\SC(=S)N(CC(C)C)C1=O` (centres undefined) gave MrgX1 antagonist inactive, MrgX1 agonist 103*, RGS4 block inactive, RGS4 act inactive and MrgX1 allo act inactive.
Screening CC(C)C(O)(C#CCN1CCCC1)c1ccccc1 (centres undefined) returned MrgX1 antagonist inactive, MrgX1 agonist inactive, RGS4 block inactive, RGS4 act -7.5* and MrgX1 allo act inactive.
`CCOc1ccc(/C=C2/C(=O)N(c3ccc(OC)cc3)C(=S)N2CC(=O)OC)cc1OCC` gave MrgX1 antagonist -6.4*, MrgX1 agonist inactive, RGS4 block inactive, RGS4 act inactive and MrgX1 allo act inactive.
`CCN1/C(=C/C=C/c2sc3ccccc3[n+]2CC)Sc2ccccc21` gave MrgX1 antagonist -4.6*, MrgX1 agonist inactive, RGS4 block inactive, RGS4 act -7* and MrgX1 allo act inactive.
For Cc1ccc(CN(Cc2cc3cccc(C)c3[nH]c2=O)C(=S)NCCCN(C)C)cc1 the results were MrgX1 antagonist inactive, MrgX1 agonist inactive, RGS4 block inactive, RGS4 act inactive and MrgX1 allo act 9.7*.
`CCCCC(CC)C(=O)Nc1ncc([N+](=O)[O-])s1` (centres undefined) gave MrgX1 antagonist inactive, MrgX1 agonist inactive, RGS4 block inactive, RGS4 act inactive and MrgX1 allo act 7.4*.
Screening O=S(=O)(c1ccc(-c2ccon2)s1)N1CCN(c2ccncc2)CC1 returned MrgX1 antagonist inactive, MrgX1 agonist 53*, RGS4 block inactive, RGS4 act inactive and MrgX1 allo act inactive.
Screening O=C(COC(=O)c1cccc([N+](=O)[O-])c1)c1ccc(OCc2ccccc2)cc1 returned MrgX1 antagonist inactive, MrgX1 agonist inactive, RGS4 block inactive, RGS4 act -8.4* and MrgX1 allo act inactive.
For CCc1ccc(C2c3[nH]c4ccccc4c3CCN2C(=O)c2cc[n+]([O-])cc2)cc1 (centres undefined) the results were MrgX1 antagonist inactive, MrgX1 agonist inactive, RGS4 block inactive, RGS4 act inactive and MrgX1 allo act inactive.
`O=c1c2ccccc2c(/C=N/c2nnc(Cc3ccccc3)s2)c(O)n1-c1ccc(Cl)cn1` gave MrgX1 antagonist inactive, MrgX1 agonist inactive, RGS4 block inactive, RGS4 act inactive and MrgX1 allo act 16*.
`Cc1nc2nc(CCNS(=O)(=O)c3ccc(Cl)cc3)cn2nc1C` gave MrgX1 antagonist inactive, MrgX1 agonist inactive, RGS4 block inactive, RGS4 act inactive and MrgX1 allo act inactive.
For COc1ccc(OC)c(S(=O)(=O)N2CCC(C(=O)N3CCCCCC3)CC2)c1 the results were MrgX1 antagonist inactive, MrgX1 agonist inactive, RGS4 block inactive, RGS4 act inactive and MrgX1 allo act inactive.
COc1cccc(/C=N/NC(=O)c2oc3nc(-c4ccccc4)cc(-c4ccco4)c3c2N)c1 was read as MrgX1 antagonist -4.7*, MrgX1 agonist inactive, RGS4 block inactive, RGS4 act inactive and MrgX1 allo act inactive.
O=C1CC(N(CCc2ccccc2)C(=S)Nc2cc(Cl)ccc2Cl)C(=O)N1c1c(Cl)cccc1Cl (centres undefined) was read as MrgX1 antagonist inactive, MrgX1 agonist inactive, RGS4 block inactive, RGS4 act inactive and MrgX1 allo act inactive.
For C#CCOCCOCCOCCNc1nc(N2CCN(C(=O)CCCCCCCCCCNC(=O)[C@H]([C@@H](C)CC)n3cc(CCCCN=C(N)N)nn3)CC2)nc(N2CCN(C(=O)CCCCCCCCCCNC(=O)[C@H](CCCCN)n3cc(C[C@@H](C)CC)nn3)CC2)n1 the results were MrgX1 antagonist inactive, MrgX1 agonist 61* and MrgX1 allo act inactive.
O=C(/C=C/c1ccccc1Br)c1ccc2c(c1)OCO2 was read as MrgX1 antagonist inactive, MrgX1 agonist inactive, RGS4 block inactive, RGS4 act -11* and MrgX1 allo act inactive.
O=C1CC(c2ccco2)CC(O)=C1C=NCC1CCNCC1 (centres undefined) was read as MrgX1 antagonist inactive, MrgX1 agonist inactive, RGS4 block inactive, RGS4 act -7.8* and MrgX1 allo act inactive.
`COc1ccc(CCNC(=O)CC2SC(=NCCc3ccccc3)NC2=O)cc1OC` (centres undefined) gave MrgX1 antagonist inactive, MrgX1 agonist inactive, RGS4 block inactive, RGS4 act inactive and MrgX1 allo act inactive.
For O=C(N/N=C\c1c(O)ccc2ccccc12)c1ccc(O)cc1 the results were MrgX1 antagonist inactive, MrgX1 agonist inactive, RGS4 block inactive, RGS4 act inactive and MrgX1 allo act inactive.
CN1CCN(c2ccccc2NS(=O)(=O)c2ccc3c(c2)CCN3C(=O)C2CCC2)CC1 was read as MrgX1 antagonist inactive, MrgX1 agonist inactive, RGS4 block inactive, RGS4 act -9.8* and MrgX1 allo act inactive.
Cc1cc(NNC(=O)c2cccc(C(F)(F)F)c2)nc2c1c(C)nn2C was read as MrgX1 antagonist inactive, MrgX1 agonist inactive, RGS4 block inactive, RGS4 act inactive and MrgX1 allo act inactive.
`COc1ccc(-c2cc(C(F)(F)F)n3ncc(C(=O)NCc4ccco4)c3n2)cc1` gave MrgX1 antagonist inactive, MrgX1 agonist inactive, RGS4 block inactive, RGS4 act inactive and MrgX1 allo act inactive.
For CN1C2CCC1/C(=C\c1ccc(F)cc1)C(=O)/C2=C/c1ccc(F)cc1 the results were MrgX1 antagonist inactive, MrgX1 agonist inactive, RGS4 block inactive, RGS4 act inactive and MrgX1 allo act 7*.
`COC(=O)c1ccccc1NC(=O)CSc1nc2cccnc2n1C` gave MrgX1 antagonist inactive, MrgX1 agonist inactive, RGS4 block inactive, RGS4 act inactive and MrgX1 allo act inactive.
For COc1cc(N=c2ssnc2Cl)cc(OC)c1OC the results were MrgX1 antagonist inactive, MrgX1 agonist 32*, RGS4 block inactive, RGS4 act inactive and MrgX1 allo act inactive.
`COc1ccc(C2CC(c3ccccc3)Nc3nc(NS(C)(=O)=O)nn32)cc1` (centres undefined) gave MrgX1 antagonist inactive, MrgX1 agonist inactive, RGS4 block inactive, RGS4 act inactive and MrgX1 allo act inactive.

High-throughput results from PubChem BioAssay.
